Reference: article PMC9052103 (RSC Advances, 2020)
Where two headings read alike, the source gives them in different places.

Columns and labels:
E. faecium ATCC 49624 = assay: MIC, 96-well microtiter broth dilution; type: cell-based
E. cloacae ATCC BAA-1143 = assay: MIC, 96-well microtiter broth dilution; type: cell-based; conditions: AmpC beta-lactamase expressing strain
A. baumannii ATCC 19606 = assay: MIC, 96-well microtiter broth dilution; type: cell-based; conditions: Multi-drug resistant strain
[1] = tested on: S. epidermidis ATCC 12228; assay: MIC, 96-well microtiter broth dilution; type: cell-based
E. faecium ATCC 700221 = assay: MIC, 96-well microtiter broth dilution; type: cell-based; conditions: for MIC E. faecium ATCC 700221: Vancomycin-resistant strain, Table 2
S. aureus ATCC BAA-1747 = assay: MIC, 96-well microtiter broth dilution; type: cell-based; conditions: for MIC S. aureus ATCC BAA-1747: MRSA
S. aureus FtsZ = target: T1, S. aureus FtsZ (Staphylococcus aureus, UniProt P0A031); assay: Light-scattering assay of FtsZ polymerization; type: biochemical; conditions: for Effect on FtsZ polymerization at a concentration gradient: 0.125–0.5 μg mL^−1; for Light scattering signal compared to control (FtsZ polymerization): same concentration, 0.125 μg mL^−1
T1 sequence (P0A031 1-390): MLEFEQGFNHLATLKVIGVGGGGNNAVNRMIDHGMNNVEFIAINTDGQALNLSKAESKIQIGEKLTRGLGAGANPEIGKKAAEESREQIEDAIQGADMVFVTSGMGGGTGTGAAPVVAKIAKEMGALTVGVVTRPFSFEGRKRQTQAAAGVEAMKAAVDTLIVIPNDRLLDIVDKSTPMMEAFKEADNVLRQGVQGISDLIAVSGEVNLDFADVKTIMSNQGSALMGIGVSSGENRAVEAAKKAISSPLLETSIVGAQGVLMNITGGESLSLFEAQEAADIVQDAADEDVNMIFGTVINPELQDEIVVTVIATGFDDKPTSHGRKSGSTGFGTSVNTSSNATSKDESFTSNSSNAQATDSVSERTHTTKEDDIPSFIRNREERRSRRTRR
Outline: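 S. aureus FtsZ (4 μM) in 50 mM MOPS pH 6.5, preincubated 10 min at 25 °C with 1% DMSO vehicle or test compound. Baseline set after adding 50 mM KCl and 10 mM MgCl2. After 10 min, 1 mM GTP added. 90° light scattering (excitation/emission 600 nm) followed for 25 min, with blank background subtracted. Rate and extent of polymerization calculated. Triplicates.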

S. aureus ATCC BAA-1720 = assay: MIC, 96-well microtiter broth dilution; type: cell-based; conditions: for MIC S. aureus ATCC BAA-1720: MRSA
S. aureus ATCC BAA-41 = assay: MIC, 96-well microtiter broth dilution; type: cell-based; conditions: for MIC S. aureus ATCC BAA-41: MRSA
[2] = tested on: K. pneumoniae ATCC BAA-2470; assay: MIC, 96-well microtiter broth dilution; type: cell-based; conditions: NDM-1 expressing strain
S. aureus ATCC BAA-44 = assay: MIC, 96-well microtiter broth dilution; type: cell-based
E. faecalis ATCC 29212 = assay: MIC, 96-well microtiter broth dilution; type: cell-based
S. aureus ATCC 43300 = assay: MIC, 96-well microtiter broth dilution; type: cell-based; conditions: for MIC S. aureus ATCC 43300: MRSA
B. subtilis 168 = assay: MIC, 96-well microtiter broth dilution; type: cell-based
S. aureus ATCC 29213 [3] = assay: MIC, 96-well microtiter broth dilution; type: cell-based; conditions: for MIC S. aureus ATCC 29213: Table 2; for MIC: Staphylococcus aureus
[4] = tested on: P. aeruginosa ATCC BAA-2108; assay: MIC, 96-well microtiter broth dilution; type: cell-based; conditions: Multi-drug resistant strain
E. coli ATCC 25922 = assay: MIC, 96-well microtiter broth dilution; type: cell-based
E. coli ATCC BAA-2469 = assay: MIC, 96-well microtiter broth dilution; type: cell-based; conditions: NDM-1 expressing strain
SaFtsZ = SaFtsZ (Staphylococcus aureus, UniProt P0A031); assay: SaFtsZ binding affinity assay; design: species or system S. aureus
Outline: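 Fluorescence titration at 25 °C in 50 mM Tris–HCl pH 7.4, 50 mM KCl, 2 mM magnesium acetate. Test compound at 3.51 or 3.68 μM titrated with SaFtsZ in 0.4 μM steps (0.4–6.4 μM), equilibrating 2 min per step. Excitation 493 nm, emission 500–700 nm, buffer-titration background subtracted. Kd obtained by nonlinear fit to an independent-site model.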

[5] = tested on: mouse fibroblast cells (L929); assay: CCK-8 cytotoxicity assay; type: cell-based; conditions: L929, 48 h, read-out: IC50 L929
Outline: (§1)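 Cells seeded at 5000 per well and allowed to adhere overnight at 37 °C, then exposed to test compound for 48 h. CCK-8 reagent added for a further 3 h, with absorbance read at 450 nm. Triplicates.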

S. aureus ATCC 29213 [6] = assay: In vitro drug resistance development, serial passage; type: cell-based
Outline: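 Serial passage against S. aureus ATCC 29213: culture from the 0.5 × MIC well of the prior MIC plate diluted to 5 × 10^5 CFU mL−1 and exposed to a range of test compound concentrations. MIC read after 24 h at 37 °C. Cycle repeated 35 times. Ciprofloxacin, vancomycin and rifampin passaged in parallel.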

Z-ring in B. subtilis = assay: Visualization of Z-ring; type: cell-based; conditions: 0.5 × MIC, 4 h
Outline: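 B. subtilis carrying IPTG-inducible GFP-FtsZ plasmid grown in LB with 30 μg mL−1 chloramphenicol at 37 °C with shaking; overnight culture diluted to 1% in LB with 40 μM IPTG plus test compound at 0.5 × MIC, 4 h at 37 °C. Cells fixed, resuspended in PBS, placed on 0.1% (w/v) poly-L-lysine-coated slides; imaged by confocal microscopy, 40× oil immersion.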

MRSA strains = assay: MIC, summary over MRSA strains; type: cell-based, S. aureus; conditions: Staphylococcus aureus, read-out: MIC against MRSA
[7] = tested on: human renal tubular epithelial cells (HK-2); assay: CCK-8 cytotoxicity assay; type: cell-based; conditions: Epithelial cell, 48 h, read-out: IC50 HK-2
Outline: as §1

S. aureus FtsZ (SaFtsZ) = S. aureus FtsZ (SaFtsZ) (Staphylococcus aureus, UniProt P0A031); assay: GTPase activity assay; type: biochemical
Outline: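 Phosphate-release kit assay: S. aureus FtsZ (7.3 μM) in assay buffer with 1% DMSO vehicle or varied concentrations of test compound. Reaction started with 200 μM GTP and run 30 min at room temperature. Colour reagent added for another 30 min to stop the reaction, and inorganic phosphate read at 620 nm. Triplicates.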

[8] = tested on: human bronchial epithelium cells (16HBE); assay: CCK-8 cytotoxicity assay; type: cell-based; conditions: 48 h, read-out: IC50 16HBE
Outline: as §1

E. coli ATCC 8739 = assay: MIC, 96-well microtiter broth dilution; type: cell-based; conditions: Escherichia coli, ATCC8739, read-out: MIC E. coli ATCC 8739

## 1-Methyl-2-((E)-4-(methylthio)styryl)-4-((Z)-(3-(3-(piperidin-1-yl)propyl)benzo[d]thiazol-2(3H)-ylidene)methyl)quinolin-1-ium iodide [Compound 4e3]
E. faecium ATCC 49624
  MIC E. faecium ATCC 49624: 16 µg/mL
E. cloacae ATCC BAA-1143
  MIC E. cloacae ATCC BAA-1143: 64 µg/mL
A. baumannii ATCC 19606
  MIC A. baumannii ATCC 19606: 64 µg/mL
[1]
  MIC S. epidermidis ATCC 12228: 4 µg/mL
E. faecium ATCC 700221
  MIC E. faecium ATCC 700221: 8 µg/mL
S. aureus ATCC BAA-1747
  MIC S. aureus ATCC BAA-1747: 16 µg/mL
S. aureus FtsZ
  Effect on FtsZ polymerization at a concentration gradient: did not show significant change
  Light scattering signal compared to control (FtsZ polymerization): almost no signal change
S. aureus ATCC BAA-1720
  MIC S. aureus ATCC BAA-1720: 16 µg/mL
S. aureus ATCC BAA-41
  MIC S. aureus ATCC BAA-41: 16 µg/mL
[2]
  MIC K. pneumoniae ATCC BAA-2470: 64 µg/mL
S. aureus ATCC BAA-44
  MIC S. aureus ATCC BAA-44: 8 µg/mL
E. faecalis ATCC 29212
  MIC E. faecalis ATCC 29212: >64 µg/mL
S. aureus ATCC 43300
  MIC S. aureus ATCC 43300: 8 µg/mL
B. subtilis 168
  MIC B. subtilis 168: 8 µg/mL
S. aureus ATCC 29213 [3]
  MIC S. aureus ATCC 29213: 8 µg/mL

## 2-((E)-4-Hydroxystyryl)-1-methyl-4-((Z)-(3-(3-(piperidin-1-yl)propyl)benzo[d]thiazol-2(3H)-ylidene)methyl)quinolin-1-ium iodide [Compound 4e2]
E. faecium ATCC 49624
  MIC E. faecium ATCC 49624: 16 µg/mL
E. cloacae ATCC BAA-1143
  MIC E. cloacae ATCC BAA-1143: >64 µg/mL
A. baumannii ATCC 19606
  MIC A. baumannii ATCC 19606: >64 µg/mL
[1]
  MIC S. epidermidis ATCC 12228: 8 µg/mL
E. faecium ATCC 700221
  MIC E. faecium ATCC 700221: 8 µg/mL
[4]
  MIC P. aeruginosa ATCC BAA-2108: 64 µg/mL
S. aureus ATCC BAA-1747
  MIC S. aureus ATCC BAA-1747: 32 µg/mL
E. coli ATCC 25922
  MIC E. coli ATCC 25922: 4 µg/mL
E. coli ATCC BAA-2469
  MIC E. coli ATCC BAA-2469: 8 µg/mL
S. aureus ATCC BAA-1720
  MIC S. aureus ATCC BAA-1720: 16 µg/mL
S. aureus ATCC BAA-41
  MIC S. aureus ATCC BAA-41: 16 µg/mL
[2]
  MIC K. pneumoniae ATCC BAA-2470: 64 µg/mL
S. aureus ATCC BAA-44
  MIC S. aureus ATCC BAA-44: 16 µg/mL
E. faecalis ATCC 29212
  MIC E. faecalis ATCC 29212: >64 µg/mL
S. aureus ATCC 43300
  MIC S. aureus ATCC 43300: 8 µg/mL
B. subtilis 168
  MIC B. subtilis 168: 4 µg/mL
S. aureus ATCC 29213 [3]
  MIC S. aureus ATCC 29213: 16 µg/mL

## 2-((E)-4-(Dimethylamino)styryl)-1-methyl-4-((Z)-(3-(3-(piperidin-1-yl)propyl)benzo[d]thiazol-2(3H)-ylidene)methyl)quinolin-1-ium iodide [Compound 4e4]
E. faecium ATCC 49624
  MIC E. faecium ATCC 49624: 32 µg/mL
E. cloacae ATCC BAA-1143
  MIC E. cloacae ATCC BAA-1143: 64 µg/mL
A. baumannii ATCC 19606
  MIC A. baumannii ATCC 19606: >64 µg/mL
[1]
  MIC S. epidermidis ATCC 12228: 2 µg/mL
E. faecium ATCC 700221
  MIC E. faecium ATCC 700221: 4 µg/mL
[4]
  MIC P. aeruginosa ATCC BAA-2108: 64 µg/mL
S. aureus ATCC BAA-1747
  MIC S. aureus ATCC BAA-1747: 16 µg/mL
E. coli ATCC BAA-2469
  MIC E. coli ATCC BAA-2469: 8 µg/mL
S. aureus ATCC BAA-1720
  MIC S. aureus ATCC BAA-1720: 8 µg/mL
S. aureus ATCC BAA-41
  MIC S. aureus ATCC BAA-41: 16 µg/mL
S. aureus ATCC BAA-44
  MIC S. aureus ATCC BAA-44: 8 µg/mL
E. faecalis ATCC 29212
  MIC E. faecalis ATCC 29212: 32 µg/mL
S. aureus ATCC 43300
  MIC S. aureus ATCC 43300: 8 µg/mL
B. subtilis 168
  MIC B. subtilis 168: 8 µg/mL
S. aureus ATCC 29213 [3]
  MIC S. aureus ATCC 29213: 16 µg/mL

## CC1CCN(CCCN2/C(=C/c3cc[n+](C)c4ccccc34)Sc3ccccc32)CC1.[I-] [Compound 4b4, (Z)-1-Methyl-4-((3-(3-(4-methylpiperidin-1-yl)propyl)benzo[d]thiazol-2(3H)-ylidene)methyl)quinolin-1-ium iodide]
SaFtsZ
  Kd: 3.23 µM
E. faecium ATCC 49624; Enterococcus faecium, ATCC49624, read-out: MIC E. faecium ATCC 49624
  MIC: 8 µg/mL
[5]
  IC50: 23.4 µg/mL
[1]; Staphylococcus epidermidis, ATCC12228, read-out: MIC S. epidermidis ATCC 12228
  MIC: 0.25 µg/mL
E. faecium ATCC 700221; Enterococcus faecium, ATCC700221
  MIC: 16 µg/mL
E. faecium ATCC 700221; read-out: MIC against VRE
  MIC: 2 to 16 µg/mL
S. aureus ATCC 29213 [6]
  Increase of MIC after 35 passages: 8 fold
Z-ring in B. subtilis
  Effect on Z-ring formation (GFP-FtsZ localization): promoted the mislocalization of the FtsZ protein
S. aureus ATCC BAA-1747; Staphylococcus aureus, ATCCBAA1747|MRSA, read-out: MIC S. aureus ATCC BAA-1747
  MIC: 4 µg/mL
MRSA strains
  MIC: 1 to 8 µg/mL
S. aureus FtsZ
  Effect on FtsZ polymerization at a concentration gradient: enhance FtsZ polymerization in a dose-dependent manner
  Light scattering signal compared to control (FtsZ polymerization): significant increase in light scattering signal
E. coli ATCC 25922; Escherichia coli, ATCC25922, read-out: MIC E. coli ATCC 25922
  MIC: 2 µg/mL
S. aureus ATCC BAA-1720; Staphylococcus aureus, ATCCBAA1720|MRSA, read-out: MIC S. aureus ATCC BAA-1720
  MIC: 8 µg/mL
[7]
  IC50: 18.6 µg/mL
S. aureus ATCC BAA-41; Staphylococcus aureus, ATCCBAA41|MRSA, read-out: MIC S. aureus ATCC BAA-41
  MIC: 1 µg/mL
E. faecalis ATCC 29212; Enterococcus faecalis, ATCC29212, read-out: MIC E. faecalis ATCC 29212
  MIC: 16 µg/mL
S. aureus FtsZ (SaFtsZ)
  Effect on GTPase activity of SaFtsZ: did not show any effect
[8]
  IC50: 20.2 µg/mL
S. aureus ATCC 43300; Staphylococcus aureus, ATCC43300|MRSA, read-out: MIC S. aureus ATCC 43300
  MIC: 8 µg/mL
E. coli ATCC 8739
  MIC: 2 µg/mL
S. aureus ATCC 29213 [3]; ATCC29213
  MIC: 2 µg/mL
S. aureus ATCC 29213 [3]; ATCC29213, read-out: MIC S. aureus ATCC 29213
  MIC: 2 µg/mL
S. aureus ATCC 29213 [3]; ATCC29213, read-out: S. aureus ATCC 29213 (MIC)
  MIC: 2 µg/mL
